The values that follow come from ChEMBL document CHEMBL4011639, “Discovery of Novel Nucleotide Prodrugs with Improved Potency Against HCV Variants Carrying NS5B S282T Mutation” (J Med Chem, 2017).

In data set [1] the test system is Mus musculus. Put plainly: Subacute toxicity in ICR mouse assessed as effect on tubules at 100 to 1000 mg/kg, administered once a day via oral gavage for 14 days by hematoxylin/eosin-staining based microscopic analysis. The conditions noted are these: in vivo, 336 h. The data set is classed as organism-based. The method in brief: (§1)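 Same 14-day daily oral gavage design as the subacute study (ICR mice, 5 per sex per group, 100/500/1000 mg/kg or vehicle). Liver and kidney taken after anesthesia on day 15, processed routinely, cut as 5 μm paraffin sections, stained with hematoxylin and eosin and examined microscopically.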

Data set [2] concerns Mus musculus. As to the kind of experiment: Subacute toxicity in ICR mouse assessed as effect on glomerulus at 100 to 1000 mg/kg, administered once a day via oral gavage for 14 days by hematoxylin/eosin-staining based microscopic analysis. The data set is classed as organism-based. The conditions noted are these: in vivo, 336 h. In short, it runs like this:
as §1

The subject of data set [3] is Mus musculus. Put plainly: Subacute toxicity in ICR mouse assessed as effect on renal architecture at 100 to 1000 mg/kg, administered once a day via oral gavage for 14 days by hematoxylin/eosin-staining based microscopic analysis. The data set is classed as organism-based. Conditions: in vivo, 336 h. The method in brief:
as §1

Data set [4] concerns Mus musculus. As to the kind of experiment: Subacute toxicity in ICR mouse assessed as effect on appearance of hepatocytes at 100 to 1000 mg/kg, administered once a day via oral gavage for 14 days by hematoxylin/eosin-staining based microscopic analysis. The conditions noted are these: in vivo, 336 h. The data set is classed as organism-based. The method in brief: as §1
Data set [5] deals with Mus musculus. Put plainly: Subacute toxicity in ICR mouse assessed as alteration in basic levels of SGPT at 100 to 1000 mg/kg, administered once a day via oral gavage for 14 days. The data set is classed as organism-based. The conditions noted are these: in vivo, 336 h. The method in brief:
(§2)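 ICR mice, 22−25 g, 5 per sex per group, gavaged daily for 14 days at 100, 500 or 1000 mg/kg in 30% PEG400/30% Tween 20/20% corn oil/20% water, with a vehicle control group. Observed daily for body weight change, skin and fur, inflammation and necrosis. Animals anesthetized on day 15; organ weights (liver, kidney) taken. Serum SGOT/SGPT compared with controls.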

For data set [6], the system named is Mus musculus. Put plainly: Subacute toxicity in ICR mouse assessed as alteration in basic levels of SGOT at 100 to 1000 mg/kg, administered once a day via oral gavage for 14 days. The data set is classed as organism-based. The conditions noted are these: in vivo, 336 h. In short, it runs like this: as §2
Data set [7] is described as follows: Drug metabolism in human HuH7 cells assessed as nucleoside diphosphate kinase-mediated ((2R,3R,4R,5R)-5-(4-amino-2-oxopyrimidin-1(2H)-yl)-4-fluoro-3-hydroxy-4-methyltetrahydrofuran-2-yl)methyl tetrahydrogen triphosphate metabolite formation at 50 uM after 48 hrs by LC/MS/MS analysis. The data set is classed as ADME, cell-based. In short, it runs like this: (§3)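 Huh-7 cells plated at 0.35 million/mL in DMEM with 10% FBS (about 1 million per well at dosing) and grown 18 h. At each time point cells were washed with cold saline and lysed in methanol with internal standard. Semiquantified by LC/MS/MS MRM as Δ mean peak-area ratio relative to t0.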

A further data set has as its target T1, UMP-CMP kinase (Homo sapiens, UniProt P30085).
T1 sequence (P30085 whole entry): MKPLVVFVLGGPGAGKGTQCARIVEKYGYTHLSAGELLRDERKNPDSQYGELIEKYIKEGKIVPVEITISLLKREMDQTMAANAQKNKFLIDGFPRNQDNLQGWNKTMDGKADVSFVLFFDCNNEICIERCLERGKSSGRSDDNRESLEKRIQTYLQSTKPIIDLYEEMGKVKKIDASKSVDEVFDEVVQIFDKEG
As to the kind of experiment: Drug metabolism in human HuH7 cells assessed as UMP-CMP kinase-mediated ((2R,3R,4R,5R)-5-(4-amino-2-oxopyrimidin-1(2H)-yl)-4-fluoro-3-hydroxy-4-methyltetrahydrofuran-2-yl)methyl dihydrogen phosphate metabolite formation at 50 uM after 48 hrs by LC/MS/MS analysis. The data set is classed as ADME, cell-based. The method in brief: as §3

Data set [8] is described as follows: Drug metabolism in human HuH7 cells assessed as carboxylesterase-mediated (S)-2-((S)-(((2R,3R,4R,5R)-5-(4-amino-2-oxopyrimidin-1(2H)-yl)-4-fluoro-3-hydroxy-4-methyltetrahydrofuran-2-yl)methoxy)(hydroxy)phosphoryloxy)propanoic acid metabolite formation at 50 uM after 24 hrs by LC/MS/MS analysis. The data set is classed as ADME, cell-based. The method in brief: as §3

Data set [9] can be described thus: Tmax in Beagle dog at 150 mg/kg, administered via oral gavage measured up to 24 hrs post dose by LC/MS/MS analysis. The conditions noted are these: in vivo. The format is ADME, organism-based, Canis lupus familiaris. The method in brief: (§4)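 Beagle dogs, 3 per sex, given a single oral gavage dose of 150 mg/kg in 20% w/v hydroxypropyl-β-cyclodextrin in water, 2.5 mL/kg. K2EDTA blood taken by venipuncture at 0.5, 0.75, 1, 2, 4, 6, 8, 12 and 24 h. Plasma extracted with ice-cold acetonitrile, then LC/MS/MS in positive MRM mode with zolpidem as internal standard. Noncompartmental analysis; mean ± SD.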

In data set [10] the test system is Mus musculus. As to the kind of experiment: Acute toxicity in ICR mouse assessed as mortality at 150 to 1800 mg/kg, administered via oral gavage measured once a day over 14 days. The format is organism-based. The conditions noted are these: in vivo, 336 h. In short, it runs like this:
(§5)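 ICR mice, 22−25 g, 5 per sex per group. Single oral gavage at 150, 500, 1200 or 1800 mg/kg in vehicle of 30% PEG400/30% Tween 20/20% corn oil/20% water, with a vehicle control. Mortality, morbidity, clinical signs and body weight change recorded once daily for 14 days.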

Data set [11] is described as follows: Inhibition of wild type NS5B in HCV genotype 1b replicon expressed in human HuH7 cells after 72 hrs by bright Glo-luciferase reporter gene assay. The format is cell-based, Hepatitis C virus subtype 1b. The conditions noted are these: Hepatitis C virus, Huh-7, 72 h. In short, it runs like this:
(§6)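 Huh7 cells carrying HCV genotype 1b replicon, 8000 per well, in duplicate 3-fold dilution series with 0.5% DMSO final; 72 h at 37 °C, 5% CO2. Viability read by Cell Titer-Fluor fluorescence after 5 min; replicon inhibition read by Bright-Glo luciferase luminescence in the same wells. EC50 and CC50 come from curve fitting.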
A general note: In antiviral work, replicon cells carry a viral genome segment that copies itself.

A further data set relates to Huh-7. Put plainly: Cytotoxicity against human HuH7 cells assessed as reduction in cell viability up to 100 uM after 72 hrs by Cell Titer-Fluor Cell assay. The data set is classed as cell-based. The conditions noted are these: huh-7, 72 h. In short, it runs like this:
as §6

Data set [12] is described as follows: Half life in human plasma […] by LC/MS/MS analysis. The data set is classed as ADME, cell-free. In short, it runs like this:
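Pooled human plasma adjusted to pH 7.4 and prewarmed, then spiked to 2 μM final from a 200 μM DMSO working solution, in duplicate. Sampled at 0, 10, 30, 60 and 120 min and quenched with acetonitrile containing tolbutamide and buspirone. LC/MS/MS (MRM) peak area ratios; ke from linear regression of the initial linear phase, t1/2 = ln2/ke.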

Data set [13] is described as follows: AUC (0 to infinity) in Beagle dog at 150 mg/kg, administered via oral gavage measured up to 24 hrs post dose by LC/MS/MS analysis. The format is ADME, organism-based, Canis lupus familiaris. The conditions noted are these: in vivo. Details: dose 150 mg/kg, route oral, time infinity. In short, it runs like this:
as §4

In data set [14] the test system is Mus musculus. As to the kind of experiment: Acute toxicity in ICR mouse assessed as body weight loss at 150 to 1800 mg/kg, administered via oral gavage measured once a day over 14 days. The format is organism-based. Conditions: in vivo, 336 h. In short, it runs like this:
as §5

Data set [15] relates to Mus musculus. As to the kind of experiment: Subacute toxicity in ICR mouse assessed as clinical signs of toxicity at 100 to 1000 mg/kg, administered once a day via oral gavage for 14 days. The data set is classed as organism-based. The conditions noted are these: in vivo, 336 h. In short, it runs like this:
as §2

Data set [16] relates to Mus musculus. Put plainly: Subacute toxicity in ICR mouse assessed as body weight loss at 100 to 1000 mg/kg, administered once a day via oral gavage for 14 days. The format is organism-based. The conditions noted are these: in vivo, 336 h. In short, it runs like this:
as §2

The test system of data set [17] is Mus musculus. Put plainly: Subacute toxicity in ICR mouse assessed as macroscopic pathologic findings at 100 to 1000 mg/kg, administered once a day via oral gavage for 14 days. The format is organism-based. The conditions noted are these: in vivo, 336 h. The method in brief: as §2

A value given as a limit tells only on which side of the number the result lay.

`CCCC(=O)Nc1ccn([C@@H]2O[C@H](CO[P@@](=O)(N[C@@H](C)C(=O)OC(C)C)Oc3ccccc3)[C@@H](O)[C@@]2(C)F)c(=O)n1`: the Activity result in the data set on Mus musculus [1], in the data set on Mus musculus [2], in the data set with Mus musculus [3], in the data set on Mus musculus [4], in the data set with Mus musculus [5] and in the data set with Mus musculus [6] was “Non-Toxic” throughout. For the same compound, the Activity result in the data set on Mus musculus [10], in the data set with Huh-7, with Mus musculus [14], in the data set with Mus musculus [15], in the data set with Mus musculus [16] and in the data set on Mus musculus [17] was “Non-Toxic” throughout. Also, the Drug metabolism result (in data set [7]; at UMP-CMP kinase; in [8]) was “Metabolite_Detected” throughout. Besides, the Tmax (as a rule, the time at which the peak concentration occurs) in data set [9] stood at 54 min. Besides, the EC50 (commonly the concentration at which the effect is half-maximal) in data set [11] is 240 nM. In addition, the half-life (commonly how long it takes for the measured level to halve) in data set [12] was over 231 min. The AUC(0-inf) (commonly the area under the concentration-time curve extrapolated to infinity) in data set [13] is 411 ng·h/mL.
